Experimental data pooled from the literature.
Each line is one published result; the experiments were not run side by side.
CDK19 with cyclin C: Cyclin-dependent kinase 19, with cyclin C (CDK19, Homo sapiens, UniProt Q9BWU1)
CDK19: Cyclin-dependent kinase 19 (CDK19, Homo sapiens, UniProt Q9BWU1)

| SMILES | target | assay | conditions | quantity | value |
| --- | --- | --- | --- | --- | --- |
| O=C(Nc1cnn(-c2csc(C(=O)NC3COC3)c2)c1)Nc1c(F)cccc1Cl | CDK19 with cyclin C | enzyme activity, inhibitor | 5 µM | remaining activity | 96.2% |
| CC(C)(C)c1nc2c(s1)c1nc(N)ncc1c1ccc(NS(=O)(=O)c3c(F)cccc3F)c(F)c12 | CDK19 with cyclin C | enzyme activity, inhibitor, radiometric | 1 µM | remaining activity | 98% |
| Cc1ccc(C(=O)Nc2ccc(CN3CCN(C)CC3)c(C(F)(F)F)c2)cc1C#Cc1cnc2cccnn12 | CDK19 | enzyme activity, inhibitor | 23.5 nM | remaining activity | 31% |
| C[C@@H]1CN(c2ccc3ncc(-c4ccc5[nH]nc(C6CC6)c5c4)n3n2)C[C@H](C)O1 | CDK19 | binding, competition with immobilised ligand | 0.5 µM | remaining binding | 13% |
| CN1CCN(C(=O)c2ccc3cc(CCNc4ccnc5ccc(C#N)cc45)ccc3c2)CC1 | CDK19 | binding, competition with immobilised ligand | 2 µM | inhibition | > 85% |
| F[C@@H]1CCN(c2nccc(-c3cnn4ncccc34)n2)C1 | CDK19 | binding | 1 µM | remaining binding | 100% |
| Cc1sc(C(=O)NC2COC2)cc1-n1cc(NC(=O)Nc2c(F)cccc2Cl)cn1 | CDK19 with cyclin C | enzyme activity, inhibitor | 10 µM | remaining activity | 98.1% |
| CC(C)(C)c1nc(-c2cccc(NS(=O)(=O)c3c(F)cccc3F)c2F)c(-c2ccnc(N)n2)s1 | CDK19 with cyclin C | enzyme activity, inhibitor, radiometric | 1 µM | remaining activity | 94% |
| C[C@@H]1CCN(c2nccc(-c3cnn4ncccc34)n2)C1 | CDK19 | binding | 1 µM | remaining binding | 97% |
